From ChEMBL document CHEMBL4390662, “Design, synthesis and biological evaluation of novel α-acyloxy carboxamides via Passerini reaction as caspase 3/7 activators” (Eur J Med Chem, 2019)
Activity calls are given as the source filed them. The calls are words filed in the database; no cut-off is given here.

What was measured:
WI-38 = test: Cytotoxicity against human WI38 cells assessed as cell growth inhibition incubated for 72 hrs by MTT assay; format: cell-based; details: for IC50: Homo sapiens, WI-38, 72 h; for EC100: human, wi-38, 72 h
Method in brief: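 Wi-38 fibroblasts grown in DMEM with 10% FBS and seeded at 5×10^3 per well. Attachment 24 h, then serial concentrations for 72 h at 37°C, 5% CO2. MTT stock (5 mg/mL) added for 3 h at 37°C, DMSO solubilization, absorbance at 570 nm. IC50 estimated.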

NFS-60 [1] = test: Cytotoxicity against mouse NFS60 cells assessed as cell growth inhibition incubated for 72 hrs by MTT assay; format: functional, cell-based; details: NFS-60, 72 h
Method in brief: (§1)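 Cells grown in RPMI-1640 with 10% FBS and seeded at 5×10^3 per well. After 24 h, serial concentrations given for 72 h at 37°C, 5% CO2. Then 5 mg/mL MTT stock added for 3 h, formazan dissolved in DMSO, A570 read. IC50 calculated from the curves.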

HepG2 [2] = test: Cytotoxicity against human HepG2 cells assessed as cell growth inhibition incubated for 72 hrs by MTT assay; format: functional, cell-based; details: HepG2, 72 h; method in brief: as §1
MCF7 [3] = test: Potency index, ratio of doxorubicin IC50 to test compound IC50 against human MCF7 cells; format: functional
[4] = Selectivity index, ratio of IC50 for human WI38 cells to IC50 for human MCF7 cells; format: toxicity; details: WI38 cells versus MCF7 cells, read-out: Ratio IC50
Method in brief: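 SI calculated as IC50 on normal Wi-38 fibroblasts divided by IC50 on the cancer cell line. Both came from 72 h MTT assays.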

MCF7 [5] = test: Induction of apoptosis in human MCF7 cells assessed as induction of cell shrinkage by phase contrast inverted fluorescence microscopy; format: functional, cell-based
NFS-60 [6] = test: Induction of apoptosis in mouse NFS60 cells assessed as induction of cell shrinkage by phase contrast inverted fluorescence microscopy; format: functional, cell-based
HepG2 [7] = test: Induction of apoptosis in human HepG2 cells assessed as induction of cell shrinkage by phase contrast inverted fluorescence microscopy; format: functional, cell-based
MCF7 [8] = test: Induction of apoptosis in human MCF7 cells assessed as late apoptotic cells at IC50 incubated for 72 hrs by annexin V/propidium iodide staining based flow cytometry (reference value: 0.01 +/- 0.001%); format: functional
MCF7 [9] = test: Induction of apoptosis in human MCF7 cells assessed as early apoptotic cells at IC50 incubated for 72 hrs by annexin V/propidium iodide staining based flow cytometry (reference value: 0.47 +/- 0.01%); format: functional
MCF7 [10] = test: Induction of apoptosis in human MCF7 cells assessed as total apoptotic cells at IC50 incubated for 72 hrs by annexin V/propidium iodide staining based flow cytometry (reference value: 0.48 +/- 0.01%); format: functional
NFS-60 [11] = test: Induction of apoptosis in mouse NFS60 cells assessed as early apoptotic cells at IC50 incubated for 72 hrs by annexin V/propidium iodide staining based flow cytometry (reference value: 0.02 +/- 0.01%); format: functional
HepG2 [12] = test: Induction of apoptosis in human HepG2 cells assessed as early apoptotic cells at IC50 incubated for 72 hrs by annexin V/propidium iodide staining based flow cytometry (reference value: 0.78 +/- 0.09%); format: functional
HepG2 [13] = test: Induction of apoptosis in human HepG2 cells assessed as total apoptotic cells at IC50 incubated for 72 hrs by annexin V/propidium iodide staining based flow cytometry (reference value: 0.169 +/- 0.02%); format: functional
NFS-60 [14] = test: Induction of apoptosis in mouse NFS60 cells assessed as caspase 3/7 activity using DEVD aminoluciferin as substrate at IC50 after 24 hrs […] relative to control; format: functional
Method in brief: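 Caspase 3/7 activation measured with Caspase-Glo 3/7 kit using a luminogenic caspase-cleavable substrate. […] Reported as percent activation, mean ± SEM.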

MCF7 [15] = test: Induction of caspase-independent apoptosis in human MCF7 cells assessed as AIF1 release level using tetramethylbenzidine as substrate incubated for 1 hr by ELISA (reference value: 2.28 +/- 0.06 ng/ml); format: functional
Method in brief: (§2)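 Extracts of untreated and treated cells added to anti-AIF1-coated wells. Incubated 1 h with HRP-conjugated antibody, washed, then TMB substrate added. Reaction stopped after 10 min and read at 450 nm. AIF1 reported in ng/mL, mean ± SEM.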

NFS-60 [16] = test: Induction of caspase-independent apoptosis in mouse NFS60 cells assessed as AIF1 release level using tetramethylbenzidine as substrate incubated for 1 hr by ELISA (reference value: 2.37 +/- 0.035 ng/ml); format: functional; method in brief: as §2
HepG2 [17] = test: Induction of caspase-independent apoptosis in human HepG2 cells assessed as AIF1 release level using tetramethylbenzidine as substrate incubated for 1 hr by ELISA (reference value: 1.18 +/- 0.06 ng/ml); format: functional; method in brief: as §2
MCF7 [18] = test: Induction of apoptosis in human MCF7 cells assessed as induction of cell shape loss by phase contrast inverted fluorescence microscopy; format: functional, cell-based
NFS-60 [19] = test: Induction of apoptosis in mouse NFS60 cells assessed as induction of cell shape loss by phase contrast inverted fluorescence microscopy; format: functional, cell-based
HepG2 [20] = test: Induction of apoptosis in human HepG2 cells assessed as induction of cell shape loss by phase contrast inverted fluorescence microscopy; format: functional, cell-based
MCF7 [21] = test: Induction of apoptosis in human MCF7 cells assessed as viable cells level at IC50 incubated for 72 hrs by annexin V/propidium iodide staining based flow cytometry (reference value: 99.5%); format: functional
MCF7 [22] = test: Induction of apoptosis in human MCF7 cells assessed as late apoptotic cells level at IC50 incubated for 72 hrs by annexin V/propidium iodide staining based flow cytometry (reference value: 0.01%); format: functional
MCF7 [23] = test: Induction of apoptosis in human MCF7 cells assessed as necrotic cells level at IC50 incubated for 72 hrs by annexin V/propidium iodide staining based flow cytometry (reference value: 0.48%); format: functional
NFS-60 [24] = test: Induction of apoptosis in mouse NFS60 cells assessed as viable cells level at IC50 incubated for 72 hrs by annexin V/propidium iodide staining based flow cytometry (reference value: 99.52%); format: functional
NFS-60 [25] = test: Induction of apoptosis in mouse NFS60 cells assessed as early apoptotic cells level at IC50 incubated for 72 hrs by annexin V/propidium iodide staining based flow cytometry (reference value: 0.46%); format: functional
NFS-60 [26] = test: Induction of apoptosis in mouse NFS60 cells assessed as late apoptotic cells level at IC50 incubated for 72 hrs by annexin V/propidium iodide staining based flow cytometry (reference value: 0.01%); format: functional
NFS-60 [27] = test: Induction of apoptosis in mouse NFS60 cells assessed as necrotic cells level at IC50 incubated for 72 hrs by annexin V/propidium iodide staining based flow cytometry (reference value: 0.01%); format: functional
HepG2 [28] = test: Induction of apoptosis in human HepG2 cells assessed as late apoptotic cells level at IC50 incubated for 72 hrs by annexin V/propidium iodide staining based flow cytometry (reference value: 0.1%); format: functional
HepG2 [29] = test: Induction of apoptosis in human HepG2 cells assessed as necrotic cells level at IC50 incubated for 72 hrs by annexin V/propidium iodide staining based flow cytometry (reference value: 0.87%); format: functional
NFS-60 [30] = test: Induction of apoptosis in mouse NFS60 cells assessed as late apoptotic cells at IC50 incubated for 72 hrs by annexin V/propidium iodide staining based flow cytometry (reference value: 0.015 +/- 0.01%)

Row | SMILES | IC50 (WI-38) [nM] | EC100 (WI-38) [µM] | IC50 (NFS-60 [1]) [nM] | IC50 (HepG2 [2]) [nM] | Ratio IC50 (MCF7 [3]) | selectivity ratio [4] | Activity (MCF7 [5]) | Activity (NFS-60 [6]) | Activity (HepG2 [7]) | Activity (MCF7 [8]) [%] | Activity (MCF7 [9]) [%] | Activity (MCF7 [10]) [%] | Activity (NFS-60 [11]) [%] | Activity (HepG2 [12]) [%] | Activity (HepG2 [13]) [%] | Activity (NFS-60 [14]) [%] | Activity (MCF7 [15]) [ng/mL] | Activity (NFS-60 [16]) [ng/mL] | Activity (HepG2 [17]) [ng/mL] | Activity (MCF7 [18]) | other results
1 | O=C(Cc1ccccc1)OC1(C(=O)Nc2ccc([N+](=O)[O-])cc2)CCCCC1 | 43.9 | 0.032 | 8.1 | 14.2 | 2 - 4 | 5.7 | Active | Active | Active | 22.09 | 11.885 | 33.98 | 13.64 | 6.0649 | 33.485 | 45.41 | 2.33 | 2.41 | 1.23 | Active | Activity (NFS-60 [19]): Active; Activity (HepG2 [20]): Active; Activity (MCF7 [21]): 59.23%; Activity (MCF7 [22]): 20.57%; Activity (MCF7 [23]): 13.14%; Activity (NFS-60 [24]): 61.34%; Activity (NFS-60 [25]): 5.65%; Activity (NFS-60 [26]): 18.21%; Activity (NFS-60 [27]): 14.8%; Activity (HepG2 [28]): 26.59%; Activity (HepG2 [29]): 7.13%; Activity (NFS-60 [30]): 20.09%
2 | O=C(OC1(C(=O)Nc2ccc([N+](=O)[O-])cc2)CCCCC1)C(O)c1ccccc1 (stereo unspecified) | 84.4 | 0.0507 | 7.8 | 7.7 | 2 - 4 | 16.8 | Active | Active | Active | 30.785 | 22.345 | 53.129 | 21.04 | 6.055 | 48.905 | 52.835 | 2.36 | 2.47 | 1.305 | Active | Activity (NFS-60 [19]): Active; Activity (HepG2 [20]): Active; Activity (MCF7 [21]): 43.92%; Activity (MCF7 [22]): 28.9%; Activity (MCF7 [23]): 23.42%; Activity (NFS-60 [24]): 53.25%; Activity (NFS-60 [25]): 2.12%; Activity (NFS-60 [26]): 22.89%; Activity (NFS-60 [27]): 21.74%; Activity (HepG2 [28]): 41.88%; Activity (HepG2 [29]): 7.11%; Activity (NFS-60 [30]): 23.645%
3 | O=C(OC1(C(=O)Nc2ccc([N+](=O)[O-])cc2)CCCCC1)c1ccc([N+](=O)[O-])cc1 | 761 | 0.149 | 7.7 | 14.1 | 2 - 4 | 87.5 | Active | Active | Active | 20.439 | 24.065 | 44.505 | 22.83 | 18.43 | 41.815 | 49.59 | 2.34 | 2.44 | 1.28 | Active | Activity (NFS-60 [19]): Active; Activity (HepG2 [20]): Active; Activity (MCF7 [21]): 54.7%; Activity (MCF7 [22]): 18.31%; Activity (MCF7 [23]): 25.02%; Activity (NFS-60 [24]): 55.46%; Activity (NFS-60 [25]): 2.41%; Activity (NFS-60 [26]): 17.56%; Activity (NFS-60 [27]): 24.58%; Activity (HepG2 [28]): 20.78%; Activity (HepG2 [29]): 19.9%; Activity (NFS-60 [30]): 18.965%
